Key:
[1] = molecular target: SRSF protein kinase 2 (Homo sapiens) (UniProt P78362); assay: Binding affinity to wild-type human full length SRPK2 (M1 to S686 residues) expressed in bacterial expression system assessed as residual binding level at 1 uM by Kinomescan method relative to control
[2] = molecular target: Death-associated protein kinase 2 (Homo sapiens) (UniProt Q9UIK4); assay: Binding affinity to wild-type human full length DAPK2 (M1 to S370 residues) expressed in bacterial expression system assessed as residual binding level at 1 uM by Kinomescan method relative to control
In short: (§1)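 Active-site-directed KinomeScan competition binding panel covering 468 kinases, compound tested at 1 μM. Each readout is the kinase signal remaining with compound, expressed as a percentage of the DMSO control. […]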

[3] = molecular target: Protein kinase C delta type (Homo sapiens) (UniProt Q05655); assay: Binding affinity to wild-type human partial length PRKCD (Q328 to D676 residues) expressed in bacterial expression system assessed as residual binding level at 1 uM by Kinomescan method relative to control
[4] = molecular target: Serine/threonine-protein kinase RIO3 (Homo sapiens) (UniProt O14730); assay: Binding affinity to wild-type human full length RIOK3 (M1 to E519 residues) expressed in bacterial expression system assessed as residual binding level at 1 uM by Kinomescan method relative to control
In short: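 Active-site-directed competition binding screen across a 468-kinase panel, run with the test compound at 1 μM. The read-out is the kinase signal remaining relative to a DMSO control, reported as a percentage. […]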

[5] = molecular target: SRSF protein kinase 3 (Homo sapiens) (UniProt Q9UPE1); assay: Binding affinity to wild-type human partial length SRPK3 (P41 to P567 residues) expressed in bacterial expression system assessed as residual binding level at 1 uM by Kinomescan method relative to control
[6] = molecular target: Rhodopsin kinase GRK7 (Homo sapiens) (UniProt Q8WTQ7); assay: Binding affinity to wild-type human full length GRK7 (M1 to L553 residues) expressed in mammalian expression system assessed as residual binding level at 1 uM by Kinomescan method relative to control; in short: as §1
[7] = molecular target: Tyrosine-protein kinase ABL2 (Homo sapiens) (UniProt P42684); assay: Binding affinity to wild-type human ABL2 (A248 to G542 residues) expressed in bacterial expression system assessed as residual binding level at 1 uM by Kinomescan method relative to control
In short: (§2)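 KinomeScan, an active site-directed competition binding panel of 468 kinases. The test compound was at 1 μM. The readout is remaining kinase binding as a percentage of the DMSO control. Scores above 35% were treated as weak binding and not listed.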

[8] = molecular target: Myosin-IIIb (Homo sapiens) (UniProt Q8WXR4); assay: Binding affinity to wild-type human partial length MYO3B (M1 to D357 residues) expressed in bacterial expression system assessed as residual binding level at 1 uM by Kinomescan method relative to control
[9] = molecular target: 3-phosphoinositide-dependent protein kinase 1 (Homo sapiens) (UniProt O15530); assay: Binding affinity to wild-type human full length PDPK1 (M1 to Q556 residues) expressed in bacterial expression system assessed as residual binding level at 1 uM by Kinomescan method relative to control; in short: as §2
[10] = test system: HCC827; assay: Antiproliferative activity against human HCC827 cells assessed as reduction in cell viability incubated for 72 hrs by cell-titer glo assay relative to control; assay type: functional
In short: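 Cells seeded at 2000 cells/well, dosed next day with a range of concentrations (DMSO 0.2% as control), 72 h exposure, viability read by CellTiter-Glo luminescence. Dose–response curves and GR values derived with the online GR calculator. Two independent experiments, each in technical triplicate.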

[11] = molecular target: Ephrin type-B receptor 3 (Homo sapiens) (UniProt P54753); assay: Binding affinity to wild-type human partial length EPHB3 (Q599 to T928 residues) expressed in bacterial expression system assessed as residual binding level at 1 uM by Kinomescan method relative to control
In short: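 Active-site-directed competition binding panel of 468 kinases (KinomeScan), compound at 1 μM. The read-out is kinase remaining bound, given as a percentage of the DMSO control. […]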

[12] = test system: Proto-oncogene tyrosine-protein kinase receptor Ret (Homo sapiens), P07949 [V804M]; assay: Binding affinity to human partial length RET V804M mutant (E713 to D1014 residues) expressed in bacterial expression system assessed as residual binding level at 1 uM by Kinomescan method relative to control
In short: (§3)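 KinomeScan active site-directed competition binding panel (468 kinases), compound tested at 1 μM. Result expressed as remaining kinase signal versus DMSO control (percent of control).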

[13] = molecular target: Calcium/calmodulin-dependent protein kinase type II subunit beta (Homo sapiens) (UniProt Q13554); assay: Binding affinity to wild-type human partial length CAMK2B (M1 to Q380 residues) expressed in bacterial expression system assessed as residual binding level at 1 uM by Kinomescan method relative to control
[14] = molecular target: Casein kinase I isoform gamma-1 (Homo sapiens) (UniProt Q9HCP0); assay: Binding affinity to wild-type human partial length CSNK1G1 (T15 to S353 residues) expressed in bacterial expression system assessed as residual binding level at 1 uM by Kinomescan method relative to control
[15] = molecular target: Cyclin-dependent kinase 17 (Homo sapiens) (UniProt Q00537); assay: Binding affinity to wild-type human full length PCTK2 (M1 to F523 residues) expressed in bacterial expression system assessed as residual binding level at 1 uM by Kinomescan method relative to control
In short: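 Active-site-directed competition binding panel (KinomeScan) covering 468 kinases. Test agent was screened at 1 μM. The read-out is the remaining kinase signal expressed relative to a DMSO control. Scores above 35%, taken as weak binding, were not reported.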

[16] = molecular target: Wee1-like protein kinase (Homo sapiens) (UniProt P30291); assay: Binding affinity to wild-type human partial length WEE1 (M291 to K575 residues) expressed in bacterial expression system assessed as residual binding level at 1 uM by Kinomescan method relative to control
[17] = molecular target: Ribosomal protein S6 kinase alpha-3 (Homo sapiens) (UniProt P51812); assay: Binding affinity to wild-type human partial length N- terminal RSK2 kinase domain 1 (M1 to D394 residues) expressed in mammalian expression system assessed as residual binding level at 1 uM by Kinomescan method relative to control
[18] = test system: Proto-oncogene tyrosine-protein kinase receptor Ret (Homo sapiens), P07949 [V804L]; assay: Binding affinity to human partial length RET V804L mutant (E713 to D1014 residues) expressed in bacterial expression system assessed as residual binding level at 1 uM by Kinomescan method relative to control; in short: as §3
[19] = molecular target: Serine/threonine-protein kinase NIM1 (Homo sapiens) (UniProt Q8IY84); assay: Binding affinity to wild-type human partial length NIM1 (Q44 to N355 residues) expressed in mammalian expression system assessed as residual binding level at 1 uM by Kinomescan method relative to control
[20] = molecular target: Serine/threonine-protein kinase Sgk2 (Homo sapiens) (UniProt Q9HBY8); assay: Binding affinity to wild-type human partial length SGK2 (L54 to C427 residues) expressed in mammalian expression system assessed as residual binding level at 1 uM by Kinomescan method relative to control
Sequence of Serine/threonine-protein kinase Sgk2 (Homo sapiens) (Q9HBY8 whole entry, the tested form may be a part): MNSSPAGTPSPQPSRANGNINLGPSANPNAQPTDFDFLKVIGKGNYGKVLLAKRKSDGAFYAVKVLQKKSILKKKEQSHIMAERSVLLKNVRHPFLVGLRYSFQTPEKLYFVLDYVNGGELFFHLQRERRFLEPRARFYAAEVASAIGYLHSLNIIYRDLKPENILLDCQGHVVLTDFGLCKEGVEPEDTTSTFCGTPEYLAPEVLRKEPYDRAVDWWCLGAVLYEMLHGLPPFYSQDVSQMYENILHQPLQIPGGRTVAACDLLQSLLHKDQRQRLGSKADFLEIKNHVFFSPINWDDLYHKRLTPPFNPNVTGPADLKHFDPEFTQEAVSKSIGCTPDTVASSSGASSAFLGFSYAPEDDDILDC

Sequence of Serine/threonine-protein kinase NIM1 (Homo sapiens) (Q8IY84 whole entry, the tested form may be a part): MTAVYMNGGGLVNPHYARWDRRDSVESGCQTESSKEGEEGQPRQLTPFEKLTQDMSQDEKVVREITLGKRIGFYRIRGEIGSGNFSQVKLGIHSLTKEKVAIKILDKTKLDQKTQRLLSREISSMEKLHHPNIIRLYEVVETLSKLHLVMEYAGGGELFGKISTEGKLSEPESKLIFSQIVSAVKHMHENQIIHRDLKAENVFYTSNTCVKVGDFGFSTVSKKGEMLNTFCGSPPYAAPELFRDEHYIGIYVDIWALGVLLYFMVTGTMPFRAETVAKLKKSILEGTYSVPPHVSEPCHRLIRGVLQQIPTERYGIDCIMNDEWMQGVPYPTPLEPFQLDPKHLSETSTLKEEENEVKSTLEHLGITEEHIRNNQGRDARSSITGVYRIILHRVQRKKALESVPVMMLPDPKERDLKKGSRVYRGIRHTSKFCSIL
Sequence of Ribosomal protein S6 kinase alpha-3 (Homo sapiens) (P51812 whole entry, the tested form may be a part): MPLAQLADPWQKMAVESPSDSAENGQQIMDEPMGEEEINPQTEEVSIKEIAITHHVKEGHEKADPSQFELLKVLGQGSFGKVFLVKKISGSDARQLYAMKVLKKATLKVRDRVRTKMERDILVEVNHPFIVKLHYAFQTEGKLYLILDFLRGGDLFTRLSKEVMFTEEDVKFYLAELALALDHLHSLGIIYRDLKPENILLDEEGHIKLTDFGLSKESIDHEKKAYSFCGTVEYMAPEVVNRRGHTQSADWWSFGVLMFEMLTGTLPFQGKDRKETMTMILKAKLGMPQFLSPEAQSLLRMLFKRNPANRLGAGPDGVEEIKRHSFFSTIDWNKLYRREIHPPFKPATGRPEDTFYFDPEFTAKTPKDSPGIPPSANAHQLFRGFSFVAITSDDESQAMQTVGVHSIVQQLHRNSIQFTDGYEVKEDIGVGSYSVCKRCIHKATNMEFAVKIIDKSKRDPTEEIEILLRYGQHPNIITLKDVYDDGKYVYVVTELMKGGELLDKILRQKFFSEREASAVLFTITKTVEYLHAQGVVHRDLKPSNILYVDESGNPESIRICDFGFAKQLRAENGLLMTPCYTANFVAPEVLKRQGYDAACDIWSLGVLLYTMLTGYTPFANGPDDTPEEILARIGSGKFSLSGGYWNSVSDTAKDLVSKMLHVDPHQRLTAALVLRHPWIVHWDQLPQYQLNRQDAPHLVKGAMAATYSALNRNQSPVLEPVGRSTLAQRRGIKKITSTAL
Sequence of Ephrin type-B receptor 3 (Homo sapiens) (P54753 whole entry, the tested form may be a part): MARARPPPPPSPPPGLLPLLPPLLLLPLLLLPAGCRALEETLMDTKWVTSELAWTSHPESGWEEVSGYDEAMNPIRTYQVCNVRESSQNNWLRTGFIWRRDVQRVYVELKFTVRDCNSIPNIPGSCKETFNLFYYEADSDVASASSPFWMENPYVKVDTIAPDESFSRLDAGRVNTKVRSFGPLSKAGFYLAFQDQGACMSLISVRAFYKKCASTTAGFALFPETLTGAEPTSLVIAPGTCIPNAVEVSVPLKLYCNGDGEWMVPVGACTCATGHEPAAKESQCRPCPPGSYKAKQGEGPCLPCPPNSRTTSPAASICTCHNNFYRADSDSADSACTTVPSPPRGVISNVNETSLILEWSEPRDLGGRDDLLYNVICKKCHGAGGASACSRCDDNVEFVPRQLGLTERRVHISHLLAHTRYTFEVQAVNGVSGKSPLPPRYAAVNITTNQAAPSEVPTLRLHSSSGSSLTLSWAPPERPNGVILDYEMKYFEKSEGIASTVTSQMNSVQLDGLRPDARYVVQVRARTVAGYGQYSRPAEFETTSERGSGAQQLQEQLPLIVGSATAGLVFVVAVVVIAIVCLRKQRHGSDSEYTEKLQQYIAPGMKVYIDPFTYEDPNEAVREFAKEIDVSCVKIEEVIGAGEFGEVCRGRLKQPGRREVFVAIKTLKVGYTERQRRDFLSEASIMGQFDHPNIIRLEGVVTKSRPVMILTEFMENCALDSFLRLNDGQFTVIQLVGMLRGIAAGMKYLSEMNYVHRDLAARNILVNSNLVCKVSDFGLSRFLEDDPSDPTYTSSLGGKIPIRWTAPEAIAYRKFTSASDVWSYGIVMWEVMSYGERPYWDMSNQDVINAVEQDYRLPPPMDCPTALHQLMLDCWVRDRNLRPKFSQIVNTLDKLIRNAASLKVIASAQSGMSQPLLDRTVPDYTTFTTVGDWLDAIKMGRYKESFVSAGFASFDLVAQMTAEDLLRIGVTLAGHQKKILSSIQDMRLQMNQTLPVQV
Sequence of Death-associated protein kinase 2 (Homo sapiens) (Q9UIK4 whole entry, looked up, the tested form may be a part): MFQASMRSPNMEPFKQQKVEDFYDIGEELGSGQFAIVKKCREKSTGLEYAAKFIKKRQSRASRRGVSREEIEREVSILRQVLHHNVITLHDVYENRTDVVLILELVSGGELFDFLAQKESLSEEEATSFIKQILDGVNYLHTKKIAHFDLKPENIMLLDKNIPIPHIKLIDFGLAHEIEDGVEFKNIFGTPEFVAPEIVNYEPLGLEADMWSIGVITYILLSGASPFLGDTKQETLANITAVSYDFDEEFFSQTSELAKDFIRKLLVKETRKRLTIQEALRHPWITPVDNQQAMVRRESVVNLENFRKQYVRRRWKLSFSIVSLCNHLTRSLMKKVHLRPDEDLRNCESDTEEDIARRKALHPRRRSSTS
Sequence of Casein kinase I isoform gamma-1 (Homo sapiens) (Q9HCP0 whole entry, looked up, the tested form may be a part, canonical isoform): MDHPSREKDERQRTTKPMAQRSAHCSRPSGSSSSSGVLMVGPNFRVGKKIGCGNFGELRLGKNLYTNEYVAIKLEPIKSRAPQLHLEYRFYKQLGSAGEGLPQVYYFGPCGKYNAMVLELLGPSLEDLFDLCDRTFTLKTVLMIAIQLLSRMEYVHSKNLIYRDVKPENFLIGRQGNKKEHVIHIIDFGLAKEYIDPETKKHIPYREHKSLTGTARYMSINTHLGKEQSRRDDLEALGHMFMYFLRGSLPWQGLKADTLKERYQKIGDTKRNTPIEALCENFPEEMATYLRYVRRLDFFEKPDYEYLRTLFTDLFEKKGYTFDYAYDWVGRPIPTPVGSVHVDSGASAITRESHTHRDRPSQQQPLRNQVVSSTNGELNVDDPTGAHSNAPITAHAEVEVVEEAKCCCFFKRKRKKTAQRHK
Sequence of Proto-oncogene tyrosine-protein kinase receptor Ret (Homo sapiens), P07949 [V804L] (P07949 whole entry V804L, the tested form may be a part): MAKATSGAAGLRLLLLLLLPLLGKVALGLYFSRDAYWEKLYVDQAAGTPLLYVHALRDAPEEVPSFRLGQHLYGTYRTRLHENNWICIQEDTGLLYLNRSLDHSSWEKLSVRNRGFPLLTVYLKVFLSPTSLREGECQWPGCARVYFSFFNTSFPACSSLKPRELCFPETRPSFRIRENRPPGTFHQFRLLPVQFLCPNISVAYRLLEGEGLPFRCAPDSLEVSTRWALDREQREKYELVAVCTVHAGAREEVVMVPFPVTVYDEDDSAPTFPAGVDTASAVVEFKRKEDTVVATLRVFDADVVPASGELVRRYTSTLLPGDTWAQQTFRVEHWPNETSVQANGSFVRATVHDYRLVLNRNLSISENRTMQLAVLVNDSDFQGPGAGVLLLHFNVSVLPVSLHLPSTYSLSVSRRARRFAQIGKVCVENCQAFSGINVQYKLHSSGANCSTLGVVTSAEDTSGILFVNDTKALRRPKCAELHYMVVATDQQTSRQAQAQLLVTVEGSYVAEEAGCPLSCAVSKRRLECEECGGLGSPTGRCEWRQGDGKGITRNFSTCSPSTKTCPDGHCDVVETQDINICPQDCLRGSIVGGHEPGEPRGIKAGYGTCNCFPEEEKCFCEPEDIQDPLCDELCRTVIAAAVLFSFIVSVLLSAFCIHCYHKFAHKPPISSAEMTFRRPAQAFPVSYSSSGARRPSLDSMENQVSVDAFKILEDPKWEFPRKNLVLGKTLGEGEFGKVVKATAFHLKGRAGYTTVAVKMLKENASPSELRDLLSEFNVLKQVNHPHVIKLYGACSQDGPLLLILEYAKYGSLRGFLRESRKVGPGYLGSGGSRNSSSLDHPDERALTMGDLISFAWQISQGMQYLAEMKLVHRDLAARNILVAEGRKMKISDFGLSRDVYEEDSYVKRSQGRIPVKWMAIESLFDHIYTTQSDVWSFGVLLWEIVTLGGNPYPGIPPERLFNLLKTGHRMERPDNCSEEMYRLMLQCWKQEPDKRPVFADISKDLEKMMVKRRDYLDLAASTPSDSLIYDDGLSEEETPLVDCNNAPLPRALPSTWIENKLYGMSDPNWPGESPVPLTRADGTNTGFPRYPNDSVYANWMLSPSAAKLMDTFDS
Sequence of Cyclin-dependent kinase 17 (Homo sapiens) (Q00537 whole entry, looked up, the tested form may be a part): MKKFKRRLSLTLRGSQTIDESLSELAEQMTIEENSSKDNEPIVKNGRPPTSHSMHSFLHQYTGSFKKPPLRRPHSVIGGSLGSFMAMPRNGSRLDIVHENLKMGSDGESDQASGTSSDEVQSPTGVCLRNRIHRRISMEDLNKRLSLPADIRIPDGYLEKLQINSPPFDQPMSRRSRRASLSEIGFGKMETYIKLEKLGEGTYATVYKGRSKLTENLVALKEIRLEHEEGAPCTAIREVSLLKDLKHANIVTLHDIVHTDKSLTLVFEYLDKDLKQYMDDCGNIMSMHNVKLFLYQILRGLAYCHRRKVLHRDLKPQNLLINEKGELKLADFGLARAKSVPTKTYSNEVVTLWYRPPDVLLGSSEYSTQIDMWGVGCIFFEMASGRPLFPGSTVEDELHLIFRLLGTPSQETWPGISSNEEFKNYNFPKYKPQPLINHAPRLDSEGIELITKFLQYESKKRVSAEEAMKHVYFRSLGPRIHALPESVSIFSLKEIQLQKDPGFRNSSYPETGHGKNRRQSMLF

C=CC(=O)Nc1ccccc1Nc1nc(Nc2ccc(N3CCN(C)CC3)cc2)ncc1C(=O)Nc1c(C)cccc1Cl
Activity [1]: 100% | Activity [2]: 100% | Activity [3]: 100% | Activity [4]: 92% | Activity [5]: 100% | Activity [6]: 100% | Activity [7]: 0.35% | Activity [8]: 91% | Activity [9]: 93% | Emax [10]: -0.6 | Activity [11]: 97% | Activity [12]: 100% | Activity [13]: 100% | Activity [14]: 100% | Activity [15]: 100% | Activity [16]: 100% | Activity [17]: 75% | Activity [18]: 100% | Activity [19]: 100% | Activity [20]: 100%

Reference: ChEMBL document CHEMBL4354843, “Structure-Based Design of a Potent and Selective Covalent Inhibitor for SRC Kinase That Targets a P-Loop Cysteine” (J Med Chem, 2020)
